This passage reports IC50 and inhibition results from ChEMBL document CHEMBL1944596, “7,8-dichloro-1-oxo-β-carbolines as a versatile scaffold for the development of potent and selective kinase inhibitors with unusual binding modes” (J Med Chem, 2012).

Activity calls are given as the source filed them. No cut-off for these calls is given here.

The target in assay [1] is Protein kinase C alpha type (Homo sapiens, UniProt P17252). As to the kind of experiment: Inhibition of PKCalpha using ATP as substrate.
Assay [2] addresses Proto-oncogene tyrosine-protein kinase receptor Ret (Homo sapiens, UniProt P07949). In words: Inhibition of RET using ATP as substrate.
Assay [3] addresses Rho-associated protein kinase 2 (Homo sapiens, UniProt O75116). As to the kind of experiment: Inhibition of ROCK2 using ATP as substrate.
For assay [4], the target named is Phosphatidylinositol 3-kinase catalytic subunit type 3 (Homo sapiens, UniProt Q8NEB9). In words: Inhibition of VPS34 using ATP as substrate.
The nature of assay [5]: Inhibition of PKA using ATP as substrate.
Assay [6] concerns the target Serine/threonine-protein kinase pim-2 (Homo sapiens, UniProt Q9P1W9). As to the kind of experiment: Inhibition of PIM2 using ATP as substrate.
In assay [7] the target is Phosphatidylinositol 4-kinase beta (Homo sapiens, UniProt Q9UBF8). As to the kind of experiment: Inhibition of PI4Kbeta using ATP as substrate.
The test system of assay [8] is K562. As to the kind of experiment: Growth inhibition of human K562 cells after 48 hrs by WST-1 assay. Type of assay: functional, cell-based. To be noted: K562, 48 h. In outline: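 Compound (0–10 μM) added to the culture medium and incubated 48 h. Proliferation and viability read by WST-1 reagent. Survival expressed as percentage of control cultures and IC50 derived by curve fitting.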

In assay [9] the test system is MV4-11. In words: Inhibition of PIM-mediated 4E-BP1 phosphorylation in human MV4-11 cells after 180 mins by Western blot analysis. The format is cell-based. In outline:
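MV4;11 cells at 5 × 10^5/mL in RPMI 1640 with 10% FCS, 37 °C, 5% CO2, treated at 0–10 μM for varied times. Lysed on ice in Triton X-100 buffer with NaF, Na3VO4 and protease inhibitors. 50 μg protein run on 15% SDS–PAGE and blotted for phospho-4E-BP1 with HRP chemiluminescence. Reprobed for total 4E-BP1 and β-actin as loading controls.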
A general note: In western blotting, separated proteins are transferred to a membrane and probed.

Assay [10] addresses Serine/threonine-protein kinase pim-1 (Homo sapiens, UniProt P11309). As to the kind of experiment: Inhibition of PIM1 using ATP as substrate.
Assay [11] addresses Mast/stem cell growth factor receptor Kit (Homo sapiens) (UniProt P10721). As to the kind of experiment: Inhibition of cKIT using ATP as substrate.

Rho-associated protein kinase 2, sequence (O75116 whole entry): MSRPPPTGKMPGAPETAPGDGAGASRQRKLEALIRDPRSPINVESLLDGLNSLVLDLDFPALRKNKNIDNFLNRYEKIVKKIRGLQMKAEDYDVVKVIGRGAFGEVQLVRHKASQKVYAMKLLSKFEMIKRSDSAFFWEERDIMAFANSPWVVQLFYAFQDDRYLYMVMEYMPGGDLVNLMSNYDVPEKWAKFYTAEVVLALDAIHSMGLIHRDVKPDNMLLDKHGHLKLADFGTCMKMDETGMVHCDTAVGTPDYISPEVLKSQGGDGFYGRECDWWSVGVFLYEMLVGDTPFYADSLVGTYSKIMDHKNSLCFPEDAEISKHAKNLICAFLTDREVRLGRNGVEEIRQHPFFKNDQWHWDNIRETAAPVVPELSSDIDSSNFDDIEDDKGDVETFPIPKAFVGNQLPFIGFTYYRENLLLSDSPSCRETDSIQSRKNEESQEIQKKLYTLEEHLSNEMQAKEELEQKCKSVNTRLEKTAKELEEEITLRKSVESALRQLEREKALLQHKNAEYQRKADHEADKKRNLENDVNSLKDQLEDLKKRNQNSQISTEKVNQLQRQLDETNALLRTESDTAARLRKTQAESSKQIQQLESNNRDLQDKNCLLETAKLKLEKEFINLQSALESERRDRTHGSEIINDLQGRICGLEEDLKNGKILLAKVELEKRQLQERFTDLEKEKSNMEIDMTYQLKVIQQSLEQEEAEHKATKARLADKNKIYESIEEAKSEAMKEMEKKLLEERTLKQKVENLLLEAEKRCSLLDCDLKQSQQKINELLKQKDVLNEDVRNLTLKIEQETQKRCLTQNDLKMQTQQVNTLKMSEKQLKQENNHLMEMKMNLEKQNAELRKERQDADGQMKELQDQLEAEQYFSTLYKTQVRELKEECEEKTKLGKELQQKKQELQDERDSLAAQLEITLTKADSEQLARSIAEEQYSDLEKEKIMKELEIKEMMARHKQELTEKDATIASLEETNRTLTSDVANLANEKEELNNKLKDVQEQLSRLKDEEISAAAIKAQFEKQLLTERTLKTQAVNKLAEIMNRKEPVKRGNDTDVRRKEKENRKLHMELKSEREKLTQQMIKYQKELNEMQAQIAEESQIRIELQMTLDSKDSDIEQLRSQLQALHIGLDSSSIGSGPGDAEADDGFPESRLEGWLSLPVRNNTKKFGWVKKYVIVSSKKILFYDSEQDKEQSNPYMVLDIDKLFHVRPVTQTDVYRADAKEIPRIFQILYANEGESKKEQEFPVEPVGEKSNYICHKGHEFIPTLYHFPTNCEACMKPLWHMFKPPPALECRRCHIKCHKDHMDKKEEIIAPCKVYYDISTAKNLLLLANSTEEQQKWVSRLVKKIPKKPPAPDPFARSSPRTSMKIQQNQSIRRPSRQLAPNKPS
Serine/threonine-protein kinase pim-2, sequence (Q9P1W9 whole entry): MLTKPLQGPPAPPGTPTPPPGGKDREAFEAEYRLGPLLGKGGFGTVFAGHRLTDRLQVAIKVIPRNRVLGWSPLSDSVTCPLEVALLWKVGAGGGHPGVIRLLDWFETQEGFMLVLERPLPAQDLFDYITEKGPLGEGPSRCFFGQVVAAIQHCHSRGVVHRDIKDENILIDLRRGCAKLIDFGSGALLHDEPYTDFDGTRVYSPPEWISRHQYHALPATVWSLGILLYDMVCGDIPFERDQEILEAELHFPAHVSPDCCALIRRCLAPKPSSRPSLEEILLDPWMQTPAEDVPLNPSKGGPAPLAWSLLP
Mast/stem cell growth factor receptor Kit (Homo sapiens), sequence (P10721 whole entry): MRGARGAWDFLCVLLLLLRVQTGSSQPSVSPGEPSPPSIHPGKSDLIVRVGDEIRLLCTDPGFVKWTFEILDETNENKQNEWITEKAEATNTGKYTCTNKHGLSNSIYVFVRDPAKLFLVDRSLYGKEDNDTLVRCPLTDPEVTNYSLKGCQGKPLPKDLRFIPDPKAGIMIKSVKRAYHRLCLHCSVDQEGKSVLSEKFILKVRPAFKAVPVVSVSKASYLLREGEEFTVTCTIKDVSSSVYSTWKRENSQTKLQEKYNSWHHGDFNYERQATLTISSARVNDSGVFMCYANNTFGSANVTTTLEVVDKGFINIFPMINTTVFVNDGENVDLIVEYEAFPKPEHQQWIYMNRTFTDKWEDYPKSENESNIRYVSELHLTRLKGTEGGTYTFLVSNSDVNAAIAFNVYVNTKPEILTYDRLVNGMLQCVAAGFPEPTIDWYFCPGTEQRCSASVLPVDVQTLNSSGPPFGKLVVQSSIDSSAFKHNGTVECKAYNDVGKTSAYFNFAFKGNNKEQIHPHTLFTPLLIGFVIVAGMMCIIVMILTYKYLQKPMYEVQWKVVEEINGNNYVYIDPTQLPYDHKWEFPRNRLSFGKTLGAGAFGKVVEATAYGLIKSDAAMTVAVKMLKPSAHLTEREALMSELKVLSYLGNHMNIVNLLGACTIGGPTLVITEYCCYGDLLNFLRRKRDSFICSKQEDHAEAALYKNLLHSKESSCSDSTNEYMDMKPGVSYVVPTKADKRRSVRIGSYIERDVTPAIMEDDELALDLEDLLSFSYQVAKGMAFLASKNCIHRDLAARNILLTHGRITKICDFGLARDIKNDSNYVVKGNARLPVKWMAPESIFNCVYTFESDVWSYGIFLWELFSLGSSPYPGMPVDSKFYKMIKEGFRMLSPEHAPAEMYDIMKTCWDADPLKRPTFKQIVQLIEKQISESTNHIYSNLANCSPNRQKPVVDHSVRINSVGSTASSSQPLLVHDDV
Phosphatidylinositol 3-kinase catalytic subunit type 3, sequence (Q8NEB9 whole entry): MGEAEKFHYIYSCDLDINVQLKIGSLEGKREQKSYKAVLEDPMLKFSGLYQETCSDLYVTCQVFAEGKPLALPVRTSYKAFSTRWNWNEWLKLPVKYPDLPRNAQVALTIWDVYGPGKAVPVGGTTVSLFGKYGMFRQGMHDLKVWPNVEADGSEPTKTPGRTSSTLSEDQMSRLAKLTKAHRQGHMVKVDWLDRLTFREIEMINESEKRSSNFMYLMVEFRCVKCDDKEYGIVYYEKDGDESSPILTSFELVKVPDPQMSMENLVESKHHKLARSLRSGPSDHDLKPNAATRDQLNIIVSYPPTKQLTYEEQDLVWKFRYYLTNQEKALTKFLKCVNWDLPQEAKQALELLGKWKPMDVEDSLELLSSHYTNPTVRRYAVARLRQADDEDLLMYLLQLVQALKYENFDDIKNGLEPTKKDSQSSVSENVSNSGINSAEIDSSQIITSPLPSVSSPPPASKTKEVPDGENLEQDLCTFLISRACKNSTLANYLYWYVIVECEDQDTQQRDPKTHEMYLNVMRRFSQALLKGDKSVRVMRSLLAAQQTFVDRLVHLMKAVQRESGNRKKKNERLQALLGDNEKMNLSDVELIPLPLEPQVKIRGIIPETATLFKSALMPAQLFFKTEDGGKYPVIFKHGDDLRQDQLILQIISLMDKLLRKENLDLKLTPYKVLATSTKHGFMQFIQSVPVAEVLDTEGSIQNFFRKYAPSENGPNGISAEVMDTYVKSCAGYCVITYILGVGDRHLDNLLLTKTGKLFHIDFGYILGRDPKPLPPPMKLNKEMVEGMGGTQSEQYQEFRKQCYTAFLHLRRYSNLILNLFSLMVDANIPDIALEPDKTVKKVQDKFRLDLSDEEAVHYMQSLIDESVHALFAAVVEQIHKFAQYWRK
Serine/threonine-protein kinase pim-1, sequence (P11309 whole entry): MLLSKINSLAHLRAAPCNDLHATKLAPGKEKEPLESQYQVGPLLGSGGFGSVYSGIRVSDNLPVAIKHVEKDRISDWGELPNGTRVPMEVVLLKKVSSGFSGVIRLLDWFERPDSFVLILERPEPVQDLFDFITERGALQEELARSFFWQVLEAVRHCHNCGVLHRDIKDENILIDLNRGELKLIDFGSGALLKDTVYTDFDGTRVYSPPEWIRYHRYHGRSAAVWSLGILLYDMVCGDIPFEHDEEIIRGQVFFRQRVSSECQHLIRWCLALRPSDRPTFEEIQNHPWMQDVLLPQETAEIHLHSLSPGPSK
Proto-oncogene tyrosine-protein kinase receptor Ret, sequence (P07949 whole entry): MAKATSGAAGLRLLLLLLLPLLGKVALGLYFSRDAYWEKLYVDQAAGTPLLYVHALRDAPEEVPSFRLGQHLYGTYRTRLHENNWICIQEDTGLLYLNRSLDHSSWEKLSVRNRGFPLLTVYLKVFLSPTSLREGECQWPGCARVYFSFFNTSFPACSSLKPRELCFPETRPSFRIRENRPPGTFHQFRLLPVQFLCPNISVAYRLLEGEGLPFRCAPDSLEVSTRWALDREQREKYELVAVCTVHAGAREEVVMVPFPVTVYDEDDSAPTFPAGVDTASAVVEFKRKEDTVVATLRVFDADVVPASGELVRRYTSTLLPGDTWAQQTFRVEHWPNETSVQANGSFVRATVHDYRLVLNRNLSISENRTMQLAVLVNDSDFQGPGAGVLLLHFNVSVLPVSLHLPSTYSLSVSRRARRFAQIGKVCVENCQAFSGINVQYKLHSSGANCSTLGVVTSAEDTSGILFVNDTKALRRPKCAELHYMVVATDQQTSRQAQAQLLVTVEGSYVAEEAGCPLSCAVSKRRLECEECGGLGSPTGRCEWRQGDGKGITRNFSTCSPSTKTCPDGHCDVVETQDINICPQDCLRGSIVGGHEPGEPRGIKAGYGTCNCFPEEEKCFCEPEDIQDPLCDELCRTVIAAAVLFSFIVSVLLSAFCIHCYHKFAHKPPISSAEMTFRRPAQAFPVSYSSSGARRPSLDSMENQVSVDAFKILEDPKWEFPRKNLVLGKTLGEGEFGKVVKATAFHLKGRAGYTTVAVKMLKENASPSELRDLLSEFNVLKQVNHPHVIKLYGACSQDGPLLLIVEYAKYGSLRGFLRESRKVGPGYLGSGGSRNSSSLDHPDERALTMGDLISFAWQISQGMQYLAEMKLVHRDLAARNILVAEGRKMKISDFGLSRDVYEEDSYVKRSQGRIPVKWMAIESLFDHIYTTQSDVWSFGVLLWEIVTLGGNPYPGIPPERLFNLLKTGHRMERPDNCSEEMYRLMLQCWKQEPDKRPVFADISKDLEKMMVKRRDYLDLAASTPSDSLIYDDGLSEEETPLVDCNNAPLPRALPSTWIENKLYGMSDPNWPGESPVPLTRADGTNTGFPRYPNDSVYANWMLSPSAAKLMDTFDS

What is called IC50 is the concentration that gives 50% inhibition. A low value points to higher potency. In the case of `Cn1c2c(c3ccc(Cl)c(Cl)c31)C(C#N)C1(CCNCC1)NC2=O` (racemic), the IC50 in [1] is 2200 nM; in [2], 7700 nM; in [3], 220 nM; in [4] it was greater than 9100 nM; in [5], 77 nM; in [6], 240 nM. Moreover, the IC50 was 2500 nM in assay [7], 6490 nM in assay [8] and 60 nM in [10]. Besides, the inhibition entry in assay [9] is “Dose-dependent effect”.

For `CN1CCC2(CC1)NC(=O)c1c(c3ccc(Cl)c(Cl)c3n1C)C2C#N` (racemic), the inhibition result in assay [11] was “inactive”.
